Assay results as given in ChEMBL document CHEMBL1144707, “Antiparasitic, antineuroinflammatory, and cytotoxic polyketides from the marine sponge Plakortis angulospiculatus collected in Brazil” (J Nat Prod, 2008).
Converted amounts (≈) assume the structure as drawn. The source made the active and inactive calls. The rule behind the calls is not given here.

What was measured:
HL-60 = assay: Cytotoxicity against human HL60 cells; type: functional, cell-based
Leishmania chagasi [1] = assay: Antileishmanial activity against Leishmania chagasi promastigotes infected in hamster after 48 hrs by MTT assay; type: functional, organism-based
Outline: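 Promastigotes maintained in M-199 with 10% calf serum and 0.25% hemin at 24 °C, seeded at 1 × 10^6 cells/well. Incubated with 0.488–500 µg/mL for 48 h at 24 °C, pentamidine as standard. Viability by MTT at 570 nm.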

[2] = Cytotoxicity against human macrophages after 48 hrs by MTT assay; type: cell-based, Macrophage
HCT-8 = assay: Cytotoxicity against human HCT8 cells; type: functional, cell-based
[3] = Antiinflammatory activity in rat neonatal brain microglia cells assessed as drug level causing 50% LDH release; type: functional, cell-based
Outline: (§1)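 Rat neonatal brain microglia, 2 × 10^5 cells per well, primed with E. coli LPS (0.3 ng/mL) for 17 h at 35.9 °C in 5% CO2. Cells were washed with HBSS, exposed to compounds (0.1–10 µM) or DMSO vehicle for 15 min, then stimulated with PMA (1 µM) for 70 min. O2-, TXB2 and LDH release were measured, duplicates, two independent experiments. IC50 for O2- and TXB2. LDH50 is the concentration giving 50% of the LDH release seen with 0.1% Triton X-100.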

[4] = Selectivity index, ratio of mouse peritoneal macrophages to Antitrypanosomal activity against Trypanosoma cruzi Y
[5] = Antiinflammatory activity in rat neonatal brain microglia cells assessed as phorbol 12-myristate 13-acetate-stimulated thromboxane B2 release; type: functional, cell-based; outline: as §1
[6] = Selectivity index, ratio of IC50 for human macrophages to IC50 for antileishmanial activity against Leishmania chagasi intracellular amastigotes; type: functional
Outline: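 Ratio of macrophage cytotoxicity IC50 (MTT, 48 h) to IC50 against L. chagasi intracellular amastigotes.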

Leishmania chagasi [7] = assay: Antileishmanial activity against Leishmania chagasi intracellular amastigotes infected in hamster macrophages after 48 hrs […]; type: functional, organism-based
Outline: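 Intracellular amastigotes tested in infected macrophages, with pentavalent antimony as standard. Amastigotes were obtained from hamster spleens 60–70 days postinfection. Parasite burden was scored as the mean number of amastigotes per macrophage over 500 cells. Result expressed as IC50.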

SF-295 = assay: Cytotoxicity against human SF295 cells; type: functional, cell-based
[8] = Toxicity in BALB/c mouse erythrocytes assessed as hemolysis at 6.25 ug/ml after 2 hrs; type: cell-based, Erythrocyte; settings: read-out: Activity
Outline: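 A 3% suspension of BALB/c mouse erythrocytes incubated with compounds for 2 h at 25 °C. Supernatant absorbance read at 550 nm.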

Trypanosoma cruzi = assay: Antitrypanosomal activity against Trypanosoma cruzi Y infected in […] LLC-MK2 cells after 24 hrs by MTT assay; type: functional, organism-based; settings: LLC-MK2, 24 h
Outline: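 Free trypomastigotes (Y strain) from LLC-MK2 cultures, seeded at 1 × 10^6 cells/well. Incubated up to 100 µg/mL for 24 h at 37 °C in 5% CO2, benznidazole as standard. Viability by MTT conversion, formazan extracted with 10% SDS for 18 h at 24 °C. IC50 in µg/mL.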

[9] = Antiinflammatory activity in rat neonatal brain microglia cells assessed as phorbol 12-myristate 13-acetate-stimulated superoxide release; type: functional, cell-based; outline: as §1
MDA-MB-435 = assay: Cytotoxicity against human MDA-MB-435 cells; type: functional, cell-based
Leishmania chagasi [10] = assay: Induction of morphological changes in Leishmania chagasi promastigotes assessed as mitochondrial swelling at 17 ug/ml after 3 hrs by electron microscopy; type: functional, organism-based
Outline: (§2)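 Promastigotes (kept in M-199 with 10% calf serum and 0.25% hemin at 24 °C) incubated with compound at 17 µg/mL at 24 °C for 0, 1, 3, 5 or 7 h. Cells then processed for transmission electron microscopy and compared with an untreated control for ultrastructural changes.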

Leishmania chagasi [11] = assay: Induction of morphological changes in Leishmania chagasi promastigotes assessed as cell membrane detachment at 17 ug/ml after 5 hrs by electron microscopy; type: functional, organism-based; outline: as §2
Leishmania chagasi [12] = assay: Induction of morphological changes in Leishmania chagasi promastigotes assessed as nuclear membrane blebs at 17 ug/ml after 5 hrs by electron microscopy; type: functional, organism-based; outline: as §2
Leishmania chagasi [13] = assay: Induction of morphological changes in Leishmania chagasi promastigotes assessed as nuclear destruction with chromatin decondensation at 17 ug/ml after 5 hrs by electron microscopy; type: functional, organism-based; outline: as §2
Leishmania chagasi [14] = assay: Induction of morphological changes in Leishmania chagasi promastigotes assessed as abnormal chromatin at 17 ug/ml after 3 hrs by electron microscopy; type: functional, organism-based; outline: as §2
Leishmania chagasi [15] = assay: Induction of morphological changes in Leishmania chagasi promastigotes assessed as increase in vacuoles at 17 ug/ml after 3 hrs by electron microscopy; type: functional, organism-based; outline: as §2
Leishmania chagasi [16] = assay: Induction of morphological changes in Leishmania chagasi promastigotes assessed as flagellar blebs at 17 ug/ml after 3 hrs by electron microscopy; type: functional, organism-based; outline: as §2
Macrophage = assay: Induction of nitric oxide in BALB/c mouse peritoneal macrophages at 4 ug/mL after 24 hrs by griess assay; type: functional, cell-based
Outline: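 Peritoneal macrophages incubated 24 h at 37 °C with compound at 4 µg/mL. LPS at 50 µg/mL served as the internal activation control. NO measured by Griess reaction, absorbance at 540 nm.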

[17] = Homo sapiens, Macrophage, 48 h, read-out: IC50
[18] = Leishmania chagasi, 48 h, read-out: IC50

Molecule: CC/C=C/[C@H](CC)C[C@]1(CC)C=C(CC)/C(=C/C(=O)OC)O1
- IC50 (HL-60): 8.6 µg/mL (≈ 28.1 µM)
- IC50 (Leishmania chagasi [1]): 8.5 µg/mL (≈ 27.7 µM)
- IC50 [2, 17]: 30.2 µg/mL (≈ 98.5 µM)
- IC50 (HCT-8): 7.2 µg/mL (≈ 23.5 µM)
- IC50 [3]: > 10 µM
- Selectivity index [4]: 1.8
- IC50 [5]: > 10 µM
- Selectivity index [6]: 18.6
- IC50 (Leishmania chagasi [7]; [18]): 1.6 µg/mL (≈ 5.22 µM)
- IC50 (SF-295): 11.4 µg/mL (≈ 37.2 µM)
- hemolysis at 2 h, 6.25 ug/ml [8]: 7.24%
- IC50 (Trypanosoma cruzi): 16.5 µg/mL (≈ 53.8 µM)
- IC50 [9]: > 10 µM
- IC50 (MDA-MB-435): 9.6 µg/mL (≈ 31.3 µM)

Molecule: CCCC[C@H](CC)C[C@]1(CC)C=C(CC)/C(=C\C(=O)OC)O1
- IC50 (HL-60): 15.2 µg/mL (≈ 49.3 µM)
- IC50 (Leishmania chagasi [1]): 3.9 µg/mL (≈ 12.6 µM)
- IC50 [2, 17]: 31.6 µg/mL (≈ 102 µM)
- IC50 (HCT-8): 8 µg/mL (≈ 25.9 µM)
- IC50 [3]: > 10 µM
- Selectivity index [4]: 1
- IC50 [5]: > 10 µM
- Selectivity index [6]: 9.2
- IC50 (Leishmania chagasi [7]; [18]): 3.4 µg/mL (≈ 11 µM)
- IC50 (SF-295): 16.8 µg/mL (≈ 54.5 µM)
- hemolysis at 2 h, 6.25 ug/ml [8]: 0%
- IC50 (Trypanosoma cruzi): 31.6 µg/mL (≈ 102 µM)
- IC50 [9]: > 10 µM
- IC50 (MDA-MB-435): 6.5 µg/mL (≈ 21.1 µM)

Molecule: O=C(Cn1ccnc1[N+](=O)[O-])NCc1ccccc1 [BENZNIDAZOLE]
- IC50 (Trypanosoma cruzi): 36.3 µg/mL (≈ 139 µM)

Molecule: N=C(N)c1ccc(OCCCCCOc2ccc(C(=N)N)cc2)cc1 [PENTAMIDINE]
- IC50 (Leishmania chagasi [1]): 0.1 µg/mL (≈ 0.294 µM)
- IC50 [2, 17]: 8.7 µg/mL (≈ 25.6 µM)

Molecule: CC/C=C/[C@H](CC)C/C(=C/[C@@]1(CC)C[C@H](CC)[C@H](CC(=O)O)OO1)CC [PLAKORTIDE N]
- Activity (Leishmania chagasi [10]): Active
- Activity (Leishmania chagasi [11]): Active
- Activity (Leishmania chagasi [12]): Active
- Activity (Leishmania chagasi [13]): Active
- IC50 (Leishmania chagasi [1]): 1.9 µg/mL (≈ 5.18 µM)
- IC50 [2, 17]: 16.6 µg/mL (≈ 45.3 µM)
- IC50 [3]: > 10 µM
- Selectivity index [4]: 7.1
- IC50 [5]: 0.93 µM
- Activity (Leishmania chagasi [14]): Active
- Selectivity index [6]: 31.7
- IC50 (Leishmania chagasi [7]; [18]): 0.5 µg/mL (≈ 1.36 µM)
- Activity (Leishmania chagasi [15]): Active
- Activity (Leishmania chagasi [16]): Active
- hemolysis at 2 h, 6.25 ug/ml [8]: 0%
- Activity (Macrophage): inactive
- IC50 (Trypanosoma cruzi): 2.3 µg/mL (≈ 6.27 µM)
- IC50 [9]: > 10 µM

Molecule: CC/C=C/[C@H](CC)C[C@@]1(C)C[C@@H](CC)[C@@H](CC(=O)OC)OO1 [PLAKORTIN]
- IC50 (HL-60): 13.3 µg/mL (≈ 42.6 µM)
- IC50 (Leishmania chagasi [1]): 6 µg/mL (≈ 19.2 µM)
- IC50 [2, 17]: 4.7 µg/mL (≈ 15 µM)
- IC50 (HCT-8): 3 µg/mL (≈ 9.6 µM)
- IC50 [3]: > 10 µM
- IC50 [5]: > 1 µM
- IC50 (SF-295): 9.8 µg/mL (≈ 31.4 µM)
- hemolysis at 2 h, 6.25 ug/ml [8]: 0%
- IC50 [9]: > 1 µM
- IC50 (MDA-MB-435): 10.4 µg/mL (≈ 33.3 µM)

Molecule: CC/C=C/[C@H](CC)C[C@]1(C)C=C(CC)/C(=C/C(=O)OC)O1 [SPONGOSORITIN A]
- IC50 (HL-60): > 25 µg/mL
- IC50 (Leishmania chagasi [1]): 2.5 µg/mL (≈ 8.55 µM)
- IC50 [2, 17]: 29.8 µg/mL (≈ 102 µM)
- IC50 (HCT-8): > 25 µg/mL
- IC50 [3]: > 10 µM
- Selectivity index [4]: 1.15
- IC50 [5]: > 10 µM
- Selectivity index [6]: 9.6
- IC50 (Leishmania chagasi [7]; [18]): 3.1 µg/mL (≈ 10.6 µM)
- IC50 (SF-295): > 25 µg/mL
- hemolysis at 2 h, 6.25 ug/ml [8]: 1.8%
- IC50 (Trypanosoma cruzi): 25.7 µg/mL (≈ 87.9 µM)
- IC50 [9]: > 10 µM
- IC50 (MDA-MB-435): > 25 µg/mL

Molecule: MEGLUMINE ANTIMONATE
- IC50 ([2]; macrophage): > 1000 µg/mL
- IC50 (Leishmania chagasi [7]): 21 µg/mL
